Laboratory results: ChEMBL document CHEMBL1128497, “Synthesis and in vitro and in vivo antitumor activity of a series of trans platinum antitumor complexes” (J Med Chem, 1995)
Several values for one entry are separate records, joined by “and”; a condition that tells them apart may be missing. Identical values can stand only once.

Key:
Format in all cases: functional, cell-based, Homo sapiens
[1] = test system: SK-OV-3; assay: In vitro antitumor activity against SK-OV-3 cell line.
Summary of the method: (§1)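 Human ovarian carcinoma monolayers were grown in DMEM with 10% FCS, insulin and hydrocortisone under 10% CO2. Cells were seeded at 5 × 10^3–1 × 10^4 per well and left to attach overnight. Drugs were freshly dissolved in 0.9% saline (1 mM or 500 μM stocks) and added to quadruplicate wells for 96 h. Cell mass was read by SRB staining. IC50 values are means of at least two experiments.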

[2] = test system: 41M; assay: In vitro antitumor activity against 41McisR cell line.; summary of the method: as §1
[3] = test system: A2780; assay: In vitro antitumor activity against A2780 cell line.; summary of the method: as §1
[4] = test system: 41M; assay: In vitro antitumor activity against 41M cell line.; summary of the method: as §1
[5] = test system: CH1; assay: In vitro antitumor activity against CH1 cell line.; summary of the method: as §1
[6] = test system: CH1; assay: In vitro antitumor activity against CH1cisR cell line.; summary of the method: as §1
[7] = test system: A2780; assay: In vitro antitumor activity against A2780cisR cell line.; summary of the method: as §1

“trans-a-Ammine-b,d-dichloro-c,e-dihydroxo-f-(quinuclidine)-platinium (IV)” was tested, and the IC50 [1] was 27 µM, the IC50 [2] was 9.5 µM and the IC50 [3] was 3.2 µM. For the same substance, the IC50 [4] was 14.4 µM, the IC50 [5] was 10.2 µM and the IC50 [6] was 14.3 µM. The IC50 [7] was 16 µM.
For “trans-a-ammine-b,d-dichloro-f-(cyclohexylamine)-c,e-dihydroxoplatinium (IV)”, the IC50 [1] was 6 µM and 16.6 µM, the IC50 [2] was 1.4 µM and 3.2 µM and the IC50 [3] was 0.42 µM and 0.8 µM. The IC50 [4] was 1.3 µM and 3.5 µM, the IC50 [5] was 1.1 µM and 0.57 µM and the IC50 [6] was 2.1 µM and 2 µM. The IC50 [7] was 3 µM and 1.9 µM.
With “trans-a,f-Dichloro-b,d-bis(cyclohexylamine)-c,e-dihydroxo-platinium (IV)” the IC50 [1] was 2.5 µM, the IC50 [2] was 1.2 µM and the IC50 [3] was 0.8 µM. For the same substance, the IC50 [4] was 0.8 µM, the IC50 [5] was 0.55 µM and the IC50 [6] was 0.6 µM. The IC50 [7] was 3.2 µM.
With “trans-Amminedichloro(quinuclidine)platinium (II)” the IC50 [1] was greater than 50 µM, the IC50 [2] was greater than 50 µM and the IC50 [3] was 26 µM. It also gave an IC50 [4] greater than 50 µM, an IC50 [5] greater than 50 µM and an IC50 [6] greater than 50 µM. It also gave an IC50 [7] greater than 50 µM.
In the case of “trans-Amminetetrachloro(quinuclidine)-platinium (IV)”, the IC50 [1] is reported as 29 µM, the IC50 [2] is reported as 16 µM and the IC50 [3] is reported as 14 µM. The IC50 [4] was 16.5 µM, the IC50 [5] was 15.5 µM and the IC50 [6] was 15.5 µM. For the same substance, the IC50 [7] was 16 µM.
“Trans-Amminedichloro(diethylamine)platinium (II)” showed an IC50 [1] greater than 50 µM, an IC50 [2] greater than 50 µM and an IC50 [3] greater than 50 µM. For the same substance, the IC50 [4] was greater than 50 µM, the IC50 [5] was greater than 50 µM and the IC50 [6] was greater than 50 µM. The IC50 [7] was greater than 50 µM.
With “trans-Amminetetrachloro(cyclohexylamine)-platinium (IV)” the IC50 [1] was 9.3 µM, the IC50 [2] was 4.1 µM and the IC50 [3] was 1.5 µM. For the same substance, the IC50 [4] was 3.1 µM, the IC50 [5] was 3.9 µM and the IC50 [6] was 4.7 µM. The IC50 [7] was 5.3 µM.
“Trans-Amminedichloro(cycloheptylamine)platinium (II)” was tested, and the IC50 [1] was 10 µM, the IC50 [2] was 1.7 µM and the IC50 [3] was 1.3 µM. It also gave an IC50 [4] of 2.4 µM, an IC50 [5] of 4.3 µM and an IC50 [6] of 4.7 µM. The IC50 [7] was 4.6 µM.
Work on “trans-a-ammine-b,d-dichloro-f-(cyclohexylamine)-c,e-bis-(ethylcarbamato)platinium (IV)” yielded an IC50 [1] of 19 µM, an IC50 [2] of 4.3 µM and an IC50 [3] of 3.2 µM. The IC50 [4] was 6.2 µM, the IC50 [5] was 4.6 µM and the IC50 [6] was 5.6 µM. It also gave an IC50 [7] of 10.6 µM.
Work on “trans-a-Ammine-b,d-dichloro-c,e-dihydrooxy-f-(ethylamine)-platinium (IV)” yielded an IC50 [1] of 45 µM, an IC50 [2] of 13.3 µM and an IC50 [3] of 4.5 µM. It also gave an IC50 [4] of 9.4 µM, an IC50 [5] of 10.3 µM and an IC50 [6] of 14 µM. The IC50 [7] was 26.5 µM.
For “Trans-Amminedichloro hexylamine platinium (II)”, the IC50 [1] was 7.1 µM, the IC50 [2] was 4.1 µM and the IC50 [3] was 2.3 µM. It also gave an IC50 [4] of 4.5 µM, an IC50 [5] of 4 µM and an IC50 [6] of 4.4 µM. For the same substance, the IC50 [7] was 4.8 µM.
“trans-(1-Aminoadamantane)Amminedichloro-platinium (II)” showed an IC50 [1] of 1.5 µM, an IC50 [2] of 1.2 µM and an IC50 [3] of 0.4 µM. It also gave an IC50 [4] of 0.49 µM, an IC50 [5] of 0.21 µM and an IC50 [6] of 0.43 µM. The IC50 [7] was 1.4 µM.
Work on “trans-a-Ammine-b,d-dichloro-c,e-dihydroxy-f-(diethylamine)-platinium (IV)” yielded an IC50 [1] of 12.1 µM, an IC50 [2] of 0.76 µM and an IC50 [3] of 1.9 µM. For the same substance, the IC50 [4] was 1.8 µM, the IC50 [5] was 3.3 µM and the IC50 [6] was 4.5 µM. For the same substance, the IC50 [7] was 11.6 µM.
“trans-Amminedibromo (cyclohexylamine)-platinium (II)” was tested, and the IC50 [1] was 11.5 µM, the IC50 [2] was 3.2 µM and the IC50 [3] was 1.9 µM. The IC50 [4] was 4 µM, the IC50 [5] was 4 µM and the IC50 [6] was 5 µM. The IC50 [7] was 5.4 µM.
